ERa coact pot – enhances coactivator binding to human estrogen receptor alpha | P03372 | TR-FRET ERalpha-LBD/SRC-Cy5 coactivator binding, 2 h; 100 = basal binding, no effect | coactivator binding (% of control), % at 25.6 µM | hit rate 1.3% among 86,000 | AID 639; in the data active = activity above about 200%;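 also: binding measured in presence of low estradiol as agonist stimulus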
RORa activator – activates the human nuclear receptor RORA; AID 560; CHO-K1 Gal4-RORA LBD luciferase reporter, luminescence; percent increase over mock-subtracted basal signal; hit rate 1.5% among 65,000; activation, % at 10 µM; P35398;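 active = activation above the mean of all tested compounds plus 3 SD, cut at about 49% in these data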
Target sequence (P35398 whole entry, looked up, the tested form may be a part): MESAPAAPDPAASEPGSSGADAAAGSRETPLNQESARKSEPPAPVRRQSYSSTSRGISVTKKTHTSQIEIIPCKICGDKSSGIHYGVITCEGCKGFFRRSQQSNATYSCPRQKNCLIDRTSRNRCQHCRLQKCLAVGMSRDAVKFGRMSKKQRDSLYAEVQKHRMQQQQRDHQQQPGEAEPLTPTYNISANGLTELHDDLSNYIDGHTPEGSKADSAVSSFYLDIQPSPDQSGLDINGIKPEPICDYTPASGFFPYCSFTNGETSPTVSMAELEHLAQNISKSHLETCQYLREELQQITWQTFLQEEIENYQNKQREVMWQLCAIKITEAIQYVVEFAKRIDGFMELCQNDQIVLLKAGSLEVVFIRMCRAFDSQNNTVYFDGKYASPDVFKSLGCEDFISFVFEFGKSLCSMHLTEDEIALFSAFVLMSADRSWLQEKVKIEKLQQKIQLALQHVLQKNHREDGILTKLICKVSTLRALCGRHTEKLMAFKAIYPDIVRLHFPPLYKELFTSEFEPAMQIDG
BAP1 inh – blocks human BAP1 ubiquitin-AMC hydrolysis; AID 436; hit rate 0.48% among 72,000; Q92560; recombinant BAP1, Ub-AMC hydrolysis fluorescence kinetic; stronger effect = lower value; calls only at 20 µM;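 active = activity remaining at or below 50% of control, provided the compound also passes the data quality filters; inactive = the rest, including low values that fail the filters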
ERa coact inh – ER-alpha (human) coactivator binding inhibition; TR-FRET ER-alpha LBD / SRC-1 peptide, estradiol-bound; inhibition, % at 25.6 µM; hit rate 1.7% among 86,000; AID 629; in the data active = inhibition above about 50%
ERb coact inh – blocks coactivator binding to human estrogen receptor beta | hit rate 1.3% among 86,000 | AID 633 | inhibition, % at 25.6 µM | TR-FRET ER-beta LBD / SRC1-Cy5 peptide binding; receptor agonist-loaded with 1 µM estradiol | Q92731;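 active = compounds whose percent inhibition of the receptor-coactivator binding signal exceeds about 50% in the single-dose screen, limit read from the data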
SF1 activator – SF-1 (human) activation; Q13285; CHO-K1 Gal4-SF-1 LBD luciferase reporter; % increase over DMSO SF-1-specific signal; activation, % at 10 µM; hit rate 1.9% among 65,000; AID 522;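 active = activation above the mean activation of all tested compounds plus 3 SD, cut at about 50% in these data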
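Material: CHO-K1 cells with Gal4–hSF-1 LBD chimera plus Gal4-driven luciferase / Input: 4,000 CHO-K1 cells per well / Incubation: compound exposure 20 h at 37 °C / Signal: luminescence read 15 min after SteadyLite luciferase reagent, after room-temperature equilibration / Read-out: percent activation versus DMSO / Benchmarks: DMSO negative control and −SF1 background wells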
Hits are given with their value; i = inactive; nt = not tested or not shown; [ ] = remark or other dose. Compounds with a hit are over-represented: about 5.1% of the library has one in this group of screens.

SMILES	ERa coact pot	RORa activator	BAP1 inh	ERa coact inh	ERb coact inh	SF1 activator
COc1ccc(-n2nc(C(=O)NCC(=O)N3CCN(c4ccccn4)CC3)c3ccccc3c2=O)cc1	i	i	i	i	i	60
CCOC(=O)CNC(=O)c1ccc2c(c1)OCCO2	i	i	nt	i	i	53
O=C1c2nccnc2C(=O)N1c1cccc2ccccc12	nt	nt	i	nt	nt	nt
CCOc1ccc(NC(=O)c2ccc(OC)cc2)c([N+](=O)[O-])c1	nt	nt	i	nt	nt	nt
CCCCC(=O)Nc1sc2c(c1C(N)=O)CCC2	i	i	i	i	i	i
COC(=O)c1cccc(NC(=O)c2cc3sccc3n2C)c1	i	i	i	i	i	67
COc1ccc(OCC(=O)Nc2cc(-c3nn4c(C)nnc4s3)ccc2C)cc1	275.9[fluorescence artefact?]	i	i	i	i	i
O=C(Oc1ccc(-c2nc3ccc([N+](=O)[O-])cc3[nH]2)cc1)C1CCCCC1	nt	nt	i	nt	nt	nt
CC(C)Cn1c(=O)c(C(=O)Nc2ccncc2)c(O)c2ccccc21	i	i	nt	51.4[fluorescence artefact?]	i	i
CCC(C)OC(=O)c1[nH]c2c(c1C)C(=O)CC(c1ccc(N(C)C)cc1)C2 (configuration not stated)	i	i	i	i	i	56.8
O=C(Nc1nc(-c2ccccn2)cs1)c1ccccc1Oc1ccccc1	nt	nt	i	nt	nt	nt
CCOC(=O)CSc1nc2cc(C)ccc2cc1C#N	i	71	i	i	i	85
CN(C)c1ccc(/C=C/c2ccncc2)cc1	i	73.4	i	i	i	i
CCOC(=O)CSc1nc2ncccc2[nH]1	nt	nt	i	nt	nt	nt
CC(C)(C)c1nnc2sc(SC/C(O)=C(\C#N)c3nc4ccccc4[nH]3)nn2c1=O	i	i	i	69[fluorescence artefact?]	62	i
O=C(Nc1sc2c(c1C(=O)O)CCCC2)c1cccs1	i	67	i	i	i	54
Fc1ccc(Cc2nnc(-c3cccs3)o2)cc1	i	63	i	i	i	i
O=C(NCc1ccco1)c1cc2c(s1)CSC2	i	i	nt	71.2	64.9	i
C=CCNc1nc(N)c(C(=O)Nc2cc(C)on2)s1	i	i	i	i	i	i
Cc1ccc(-n2ncc3c(=O)[nH]c(SCC(=O)N4CCC(C)CC4)nc32)cc1C	346[fluorescence artefact?]	i	i	i	i	i
COc1ccc(Br)cc1C(=O)Nc1cccc(-c2nnc(-c3ccco3)o2)c1	i	i	i	69[fluorescence artefact?]	53[fluorescence artefact?]	i
Cn1c(SCC(=O)c2ccc3c(c2)OCO3)nnc1-c1ccccn1	i	i	i	i	i	i
COc1cc(NC(=O)CSc2nnnn2-c2ccccc2)cc(OC)c1OC	229[fluorescence artefact?]	i	i	i	i	i
OC(COc1ccc(C2C=CCC2)cc1)CN1CCCCC1 (configuration not stated)	263[fluorescence artefact?]	i	i	i	63[fluorescence artefact?]	i
CN(c1ccc(F)cc1)S(=O)(=O)c1ccc2[nH]cc(C(=O)O)c(=O)c2c1	i	i	i	55.0[fluorescence artefact?]	i	i
SMILES	ERa coact pot	RORa activator	BAP1 inh	ERa coact inh	ERb coact inh	SF1 activator
COc1ccc([N+](=O)[O-])cc1N1C(=O)C2C3C=CC(CC3)C2C1=O (configuration not stated)	nt	nt	i	nt	nt	nt
CCCCNC(=O)CC1SC(=NCC)N(CC)C1=O (configuration not stated)	i	nt	nt	i	i	nt
CS(=O)(=O)N1CCN(c2nc3ccccc3s2)CC1	i	57.6	i	i	i	i
COC(=O)c1ccc(C(=O)OCCCc2nc3ccc([N+](=O)[O-])cc3[nH]2)cc1	nt	nt	i	nt	nt	nt
COc1ccc(NC(=O)CSc2nnnn2-c2ccc(OC)cc2)cc1	i	nt	nt	i	i	nt
COc1ccc(-c2csc(NC(=O)c3ccc(S(=O)(=O)N4CCc5ccccc54)cc3)n2)cc1	nt	nt	i	nt	nt	nt
O=C(CSc1nnc(-c2cccs2)o1)N1CCCCC1	i	i	i	i	i	63
C=CCN(CC=C)S(=O)(=O)c1ccc2nc(NC(=O)C(C)C)sc2c1	i	60	i	i	i	i
COC(=O)c1ccc(CSc2ncnc3ccccc23)o1	i	i	i	i	i	i
CC(=O)NCc1nc2ccccc2[nH]1	nt	nt	i	nt	nt	nt
CCOC(=O)N1CCN(C(=O)C2CCN(S(=O)(=O)CC)CC2)CC1	238.2[fluorescence artefact?]	i	i	i	i	i

High-throughput results (PubChem)
